According to ChEMBL document CHEMBL1144439, “A novel class of in vivo active anticancer agents: achiral seco-amino- and seco-hydroxycyclopropylbenz[e]indolone (seco-CBI) analogues of the duocarmycins and CC-1065” (J Med Chem, 2005):

Columns and labels:
P815 = test: The concentration required for inhibiting the growth of the murine P815 mastocytoma cells by 50%; type: functional, cell-based; conditions: Mus musculus
Outline: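 P815 cells grown in DMEM with 10% FBS, HEPES, glutamine and pen/strep, seeded at 80 000 cells/well. Drug in DMSO/DMEM was added to final concentrations from 1.0 × 10^-12 to 1.0 × 10^-4 M, continuous for 72 h at 37 °C, 5% CO2, in quadruplicate. MTT was added for 4 h and solubilised in acid 2-propanol, read at 570/630 nm. IC50 was extrapolated from mean absorbance curves.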

[1] = The concentration required for inhibiting the growth of the murine B16-F0 melanoma cells by 50%; type: functional; conditions: Mus musculus, B16F0
Outline: (§1)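 MTT growth inhibition in murine lines grown in DMEM with 10% FBS, HEPES, glutamine, pen/strep at 37 °C, 5% CO2. Seeded 80 000 cells/well, continuous drug exposure (DMSO stock diluted in DMEM) for 72 h, quadruplicate wells per concentration. MTT added for 4 h, formazan dissolved in acid 2-propanol, read at 570 nm (reference 630 nm). IC50 extrapolated from averaged absorbance curves.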

K562 = test: The concentration required for inhibiting the growth of the human K562 chronic myeloid leukemia cells by 50%; type: functional, cell-based
Outline: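 Drug exposure was […] in the dark, then cells were washed and plated at 10⁴ cells/well, eight wells per sample, and incubated 4 days. MTT was added for 5 h, formazan dissolved in DMSO and read at 550 nm.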

L1210 = test: The concentration required for inhibiting the growth of the murine L1210 leukemia cells by 50%; type: functional, cell-based; conditions: Mus musculus; outline: as §1

Row | SMILES | IC50 (P815) [µM] | IC50 [1] [µM] | IC50 (K562) [µM] | IC50 (L1210) [µM]
1 | COc1cc2cc(C(=O)Nc3cc(O)c4ccccc4c3CCCl)[nH]c2c(OC)c1OC | 0.025 | 0.027 | 0.15 | 0.055
2 | COc1cc2cc(C(=O)Nc3cc(N)c4ccccc4c3CCOC(C)=O)[nH]c2c(OC)c1OC |  | 54 |  | 53
3 | Nc1cc(NC(=O)c2cc3cc(NC(=O)c4cc5ccccc5o4)ccc3[nH]2)c(CCCl)c2ccccc12 |  | 0.043 |  | 0.087
